Published values pooled from the literature.
Compare with care: the assays were run in different laboratories.
FGFR3: Fibroblast growth factor receptor 3 (FGFR3, Homo sapiens, UniProt P22607)

Cc1nn(C)cc1-c1nc2c(N3CCN(Cc4ccc(Cl)cc4)CC3)c(Cl)cnc2[nH]1 — remaining binding (Fibroblast growth factor receptor 3 (FGFR3, Homo sapiens, UniProt P22607, G697C); binding, competition with immobilised ligand; 1 µM): 69%
C#Cc1n[nH]c2c(-c3cn(C(C)c4ccccn4)c(=O)[nH]c3=O)cc(F)cc12 (stereo not drawn) — inhibition (FGFR3; enzyme activity, inhibitor; 1 µM): 9.3%
COc1ncccc1-c1cnn2ccc(N3CCN(C(=O)OC(C)C)CC3)nc12 — remaining binding (FGFR3; binding, competition with immobilised ligand; 1 µM): 86%
Cn1cc(-c2cc(F)cc(N3CCn4c(cc5c4CCCC5)C3=O)c2CO)cc(Nc2ccc(N3CCN(C4COC4)CC3)cn2)c1=O — inhibition (FGFR3; enzyme activity, inhibitor; 0.1 µM): 19%
CC(C)(C)c1cc(C=C(C#N)C#N)cc(Br)c1O — remaining activity (FGFR3; enzyme activity, inhibitor; 0.5 µM): 92.8%
Nc1ncc(-c2nc(N3CCOCC3)nc(N3CCOCC3)n2)c(C(F)F)n1 — remaining binding (FGFR3; cell-free assay, competition with immobilised ligand; 10 µM): 88%
O=c1[nH]c2ccccc2n1C1CCN(Cc2ccc(-c3[nH]c4cc5ncnc5cc4nc3-c3ccccc3)cc2)CC1 — remaining signal (FGFR3; cell-free assay; 0.5 µM): 101%
COc1cc(Nc2ncc(F)c(Nc3ccc4c(n3)NC(=O)C(C)(C)O4)n2)cc(OC)c1OC — inhibition (FGFR3; binding, competition with immobilised ligand; 10 µM): 99%
Cn1cncc1[C@@](O)(COc1ccc(C#N)cc1-c1ccc(OC(F)(F)F)cc1)c1ccc(C#N)cc1 — remaining binding (FGFR3; cell-free assay, competition with immobilised ligand; 1 µM): 100%
